Hits are enriched below; roughly 1.5% of the tested compounds scored in any of these assays.
MsrA inh: bovine MsrA enzyme inhibitors, primary screen, biochemical, absorbance, HTS | inhibition, % at 15.5 µM | Methionine sulfoxide reductase A (Bos taurus) | 0.75% of 360,000 active | purified bovine MsrA, absorbance read-out;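 further: 0% = vehicle wells with enzyme and 100% = reference inhibitor wells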
Tb MetRS inh: T. brucei MetRS inhibitors, primary screen, biochemical, luminescence; 0.4% of 360,000 active; inhibition, % at 11.9 µM; AID 624268, 2012; purified T. brucei MetRS, ATP depletion, Kinase-Glo luminescence; methionyl-tRNA synthetase (Trypanosoma brucei brucei);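 active means inhibition above a per-plate cutoff of the control wells' mean inhibition plus 3 SD, cut at about 5.5% in these data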;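 further: 0% = DMSO wells median and 100% = median of wells with control inhibitor compound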
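Measured by: Kinase-Glo luciferase luminescence reporting remaining unconsumed ATP. Material: purified T. brucei MetRS enzyme. Doses: 11.9 µM compound single dose, 0.9% DMSO. Medium: HEPES buffer containing pyrophosphatase, BSA, spermine, DTT. Times: 15 min preincubation, 2 h reaction, all 25 °C. Reagent: methionine, ATP and bulk E. coli tRNA.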
procasp3 activ: activators of human procaspase-3 D3A mutant, primary screen, biochemical, absorbance, PC-3 D3A mutant, single concentration. Caspase-3 (Homo sapiens), P42574. activation, % at 8.5 µM. recombinant procaspase-3 D3A, Ac-DEVD-pNA absorbance 405 nm. 0.11% of 330,000 active;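 active means activation above the mean of all tested compounds plus 3 SD, cut at about 21% in these data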;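 further: 0% = DMSO alone and 100% = DMSO wells spiked with extra 5 µM PC-3 D3A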
Target sequence (P42574 whole entry D9A/D28A/D175A): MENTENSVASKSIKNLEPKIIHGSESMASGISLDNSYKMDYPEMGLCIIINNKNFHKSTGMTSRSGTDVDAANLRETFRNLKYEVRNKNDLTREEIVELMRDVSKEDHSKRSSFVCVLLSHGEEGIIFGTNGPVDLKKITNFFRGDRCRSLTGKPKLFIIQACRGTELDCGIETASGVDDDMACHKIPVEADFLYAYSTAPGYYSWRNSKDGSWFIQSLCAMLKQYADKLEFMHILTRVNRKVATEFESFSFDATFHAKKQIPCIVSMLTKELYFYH
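material = Procaspase-3 D3A mutant | probe or stimulus = Ac-DEVD-pNA | compound = single dose, 8.5 µM nominal compound, 0.8% DMSO | timing = 1 h preincubation, 2 h reaction | measured by = 405 nm absorbance of p-nitroaniline, reads at 0 and 120 min | benchmarks = DMSO-only low control, 5 µM PC-3 D3A high control | repeats = singlicate, each compound tested once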
bovine MsrA act: bovine MsrA enzyme activators, primary screen, biochemical, absorbance, HTS; AID 602163, 2012; purified bovine MsrA, absorbance read-out; Methionine sulfoxide reductase A (Bos taurus); activation, % at 10.6 µM; 0.3% of 360,000 active; in the data active means activation above about 7.5%;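 further: 0% = vehicle and 100% = reference activator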
proCasp7 act: procaspase-7 activators, primary screen, counter-screen for procaspase-3 activator project, biochemical, absorbance, HTS, human; 0.093% of 330,000 active; AID 463210, 2010; activation, % at 8.5 µM; Caspase-7 (Homo sapiens), P55210; recombinant procaspase-7, Ac-DEVD-pNA absorbance 405 nm; D23A/D198A/D206A triple mutant, cannot self-cleave; scale: DMSO 0, 5 µM enzyme 100;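 active means percent activation above the screen-wide mean plus 3 SD, cut at about 25% in these data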
Target sequence (P55210 whole entry D23A/D198A/D206A): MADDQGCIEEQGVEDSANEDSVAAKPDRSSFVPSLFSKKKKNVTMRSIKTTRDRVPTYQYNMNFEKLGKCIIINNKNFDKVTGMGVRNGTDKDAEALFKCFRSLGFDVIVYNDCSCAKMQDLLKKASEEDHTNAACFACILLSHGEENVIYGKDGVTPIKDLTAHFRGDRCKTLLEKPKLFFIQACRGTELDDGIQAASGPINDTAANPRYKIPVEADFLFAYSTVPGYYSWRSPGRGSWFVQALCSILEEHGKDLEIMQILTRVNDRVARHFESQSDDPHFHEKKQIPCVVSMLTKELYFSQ
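Assay system: Uncleavable procaspase-7 mutant enzyme; Input: 2 µM procaspase-7 mutant as dispensed; Also added: DEVD-pNA substrate; Medium: Zinc-free HEPES pH 7.4 with 300 mM NaCl, 0.01% Triton X-100; Timing: 1 h compound preincubation, 2 h substrate cleavage, 25 °C; Measured by: Epi-absorbance of released pNA at 405 nm, two timepoints.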
MsrA conf: bovine MsrA inhibitors, retest, confirmation, biochemical, absorbance, HTS; shares compounds with MsrA inh; purified bovine MsrA, absorbance read-out; inhibition, % at 15.5 µM; 41% of 2,300 active; AID 651822, 2012;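 further: coupled to thioredoxin reductase with NADPH and selenocystamine and DMSO as substrate; 0% = vehicle only and 100% = full effect of reference inhibitor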
Starred values were filed as active, the others as inactive; . = no result shown. Unless noted, no stated cut-off is given here; in the data, active means inhibition above about 4.5%; inactive means the rest.

SMILES	MsrA inh	Tb MetRS inh	procasp3 activ	bovine MsrA act	proCasp7 act	MsrA conf
CCCNC(=O)c1c(N)n(-c2ccc3c(c2)OCO3)c2nc3ccccc3nc12	0	1	4	-1	5	.
CCc1cc(C(=O)Cc2ccc(F)cc2)c(O)cc1O	3	-1	-3	-4	-5	.
CCOc1cc(/C=N/N=C2/NC(=O)C(CC(=O)O)S2)ccc1OCc1ccc(Cl)cc1Cl (centres undefined)	.	0	-4	-1	7	.
CCOC(=O)CN1N=C(/C=C/c2ccc(OCC)cc2)CCC1=O	7.2*	0	4	-6	3	4
C(=C\c1ccccc1)/C=N/Nc1nc(N2CCOCC2)nc(N2CCOCC2)n1	7.5*	0	-6	-3	-1	6.8*
Nc1ccc2c(C(F)(F)F)cc(C(F)(F)F)nc2n1	2	-1	7	-6	-3	.
CCN(CCC#N)c1ccc(/C=N/Nc2nc(C)cc(=O)[nH]2)c(C)c1	6.0*	-1	0	-7	-5	4.7*
CCNC(=S)N(CCc1ccc(S(N)(=O)=O)cc1)C1CC(=O)N(c2ccccc2)C1=O (centres undefined)	-1	-1	-1	-5	-13	.
c1coc(-c2nc3nc4ccccc4nc3n2CC2CCCO2)c1 (centres undefined)	2	1	-5	2	-14	.
Cc1ccccc1C(=O)/C=C1\NC(=O)CS1	6.3*	0	-5	-6	-1	6.6*
Oc1ccc(C(=Nc2ccccc2)c2ccccc2)c(O)c1	5.3*	0	.	-5	.	1
CN(C)c1nc(N)nc(CSc2nnnn2-c2ccc(Cl)cc2)n1	-1	1	.	1	.	.
O=C(CCNc1n[nH]c(=O)[nH]c1=O)N/N=C/c1ccccc1Br	-1	0	-7	-4	-2	.
COc1cc(/C=N/NC(=O)C(=O)NCC2CCCO2)ccc1O (centres undefined)	4.8*	-1	-3	-8	7	4
O=C1c2cccc(Cl)c2C(=O)c2c1cccc2N1CCCC1	9.4*	-2	4	-4	-5	1
CC1(C)CC(=O)c2sc(NC(=O)CN3CCCCC3)nc2C1	5.2*	-1	1	1	16	3
CCOc1cc(/C=N/NC(=O)N/N=C/c2ccc(O)c(OCC)c2)ccc1O	5.5*	.	4	.	5	4
CCOc1cc(/C=C2/NC(=O)NC2=O)cc(Br)c1OCc1ccc(C(=O)O)cc1	6.2*	0	-3	-6	9	2
Nc1ccn([C@@H]2O[C@H](C(=O)N[C@H](Cc3ccccc3)C(=O)NCc3cccc4c3OCO4)[C@@H](O)[C@H]2O)c(=O)n1	0	.	.	.	.	.
CCOc1cc(/C=C2\SC(N)=NC2=O)ccc1O	3	-1	-13	-5	-16	.
COc1ccc(-c2cc(C(=O)OCC(=O)N3CCOCC3)c3ccccc3n2)cc1	4.7*	0	-2	-6	-19	1
COc1ccc(-c2cccc3c2C2CC3CCN2C(=O)OCc2ccccc2)cc1 (centres undefined)	6.4*	-1	.	-2	.	2
C/C(=N\Nc1cccc(C(=O)O)c1)c1cc2ccccc2o1	5.5*	-1	0	-6	-2	3
CCOC(=O)c1nnn(-c2nonc2-c2ccccc2)c1C	19*	0	0	0	2	14*
Cc1cccc(C)c1NC(=O)C1(C)CN(S(C)(=O)=O)CC(=O)N1CC(F)(F)F (centres undefined)	-1	-1	.	.	.	.
SMILES	MsrA inh	Tb MetRS inh	procasp3 activ	bovine MsrA act	proCasp7 act	MsrA conf
COCCCNC(=S)N(CCCO)Cc1cc2cc3c(cc2[nH]c1=O)OCCO3	5.0*	0	-15	-2	3	2
O=C(NCc1ccccc1)[C@H]1CCCN1C(=O)[C@H]1CCCN1C(=O)c1ccc(Cl)cc1	1	.	.	.	.	.
COc1ccc(NC(=O)CNc2cc(S(=O)(=O)N3CCOCC3)ccc2NCC2CCCO2)cc1 (centres undefined)	4	1	2	-2	-1	.
Cn1cc(C(=O)N/N=C/C(Br)=C/c2ccccc2)ccc1=O	6.7*	-1	1	-7	-6	5.7*
CCc1nc(Nc2cccc(O)c2)c2oc3ccccc3c2n1	.	0	.	-2	.	.
COc1ccc(/C=C2\Oc3cc(OCC(=O)N4CCC[C@H]4C(=O)O)ccc3C2=O)c(OC)c1OC	5.1*	-2	-7	-7	-3	5.5*
COc1ccc(CC(=O)N/N=C/C=C/c2ccc3c(c2)OCO3)cc1OC	5.9*	0	-6	-6	3	4
c1ccc(CNc2nc(-c3ccccc3)nc3ccccc23)cc1	0	0	0	-3	1	.
Cc1c(O)ccc2c(-c3ccccc3)cc(=O)oc12	41*	0	5	-6	0	35*
CCN(CC)Cc1c(O)ccc2c(-c3ccccc3)cc(=O)oc12	1	0	0	0	5	.
O=c1[nH]c(/C=C\c2ccc(O)cc2)nc(O)c1[N+](=O)[O-]	4	0	-3	-4	-6	.
CC1(C)Cc2c(sc(/N=C/N3CCCC3)c2C#N)C(C)(C)N1	5.1*	0	-4	0	5	3
CN(C)c1ccc(/C=N/NC(=O)c2ccn(C)n2)cc1	6.3*	-1	6	-4	5	4
N#CC(C#N)=Cc1c[nH]c(=O)c(C#N)c1Nc1ccccc1	5.4*	-1	-13	-2	-12	2
CN1CCN(c2nc(C#N)cc(-c3ccccc3)n2)CC1	5.0*	-1	8	-5	-5	1
O=Cc1c(-c2ccc(F)cc2)nc2ccccn12	9.1*	0	-1	-1	8	3
CCc1nc(SCC(=O)NC2CC2)c2c(C)c(C)sc2n1	0	0	8	-1	3	.
Cc1ccc(/C=C(\C#N)C(=O)NC(C)C)o1	6.1*	-1	-1	-17	6	5.0*
CN(Cc1ccccc1)c1ncc(C=O)s1	7.5*	-1	0	-6	0	5.8*
CC(CC(=O)c1ccccc1)=NCCCN=C(C)CC(=O)c1ccccc1	5.2*	0	.	-4	.	4
COc1ccc(/C=C\C(=O)c2c(O)ccc3c(C)cc(=O)oc23)cc1	5.3*	-1	-9	-9	-2	4
N#C/C(=C\c1ccco1)C(=O)Nc1cccc2ncccc12	6.0*	0	0	-6	0	5.3*
